Results from ChEMBL document CHEMBL1144782, “Isoindolo[2,1-a]quinoxaline derivatives, novel potent antitumor agents with dual inhibition of tubulin polymerization and topoisomerase I” (2008).

Key:
SR = assay: Antitumor activity against human SR cells; type: functional
How it was run: (§1)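 NCI 60-cell-line screen. Parameters were GI50 (50% net growth inhibition), TGI and LC50, each reported as –log molar concentration. Where an effect was not reached within the tested range, the highest tested concentration was used in the calculation.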

SF-268 [1] = assay: Cell viability against human SF268 cells at 10 uM; type: functional
ACHN = assay: Antitumor activity against human ACHN cells; type: functional
How it was run: (§2)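 Run by the NCI in its in vitro disease-oriented screen of about 60 human tumour cell lines. For each line it reports pGI50 (50% net growth inhibition), pTGI (total growth inhibition) and pLC50 (50% net cell death), each as –log molar concentration. Where an effect was not reached within the tested range, the highest tested concentration was used.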

U-251 = assay: Antitumor activity against human U251 cells; type: functional; how it was run: as §1
RXF 393 = assay: Antitumor activity against human RXF393 cells; type: functional; how it was run: as §2
SK-MEL-2 = assay: Antitumor activity against human SKMEL2 cells; type: functional; how it was run: as §2
RPMI-8226 = assay: Antitumor activity against human RPMI8226 cells; type: functional; how it was run: as §2
A549 = assay: Antitumor activity against human A549 cells; type: functional; how it was run: as §2
CAKI-1 = assay: Antitumor activity against human CAKI1 cells; type: functional; how it was run: as §2
786-0 = assay: Antitumor activity against human 786-0 cells; type: functional; how it was run: as §2
MCF7 [2] = assay: Growth inhibition of human MCF7 cells after 72 hrs by MTT assay; type: functional; conditions: MCF7, 72 h
How it was run: (§3)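 Growth inhibition by MTT after 72 h incubation. Resistant sublines: LoVoDoxo and MCF-7 MDR were kept in 0.1 µg/mL doxorubicin; CEMVbl-100 was selected against vinblastine. GI50 given as mean ± SEM of three independent experiments. Resistance index is resistant-line GI50 over parental GI50.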

HT-29 = assay: Antitumor activity against human HT29 cells; type: functional; how it was run: as §2
Hs-578T = assay: Antitumor activity against human HS578T cells; type: functional; how it was run: as §2
BT-549 = assay: Antitumor activity against human BT549 cells; type: functional; how it was run: as §2
SK-OV-3 = assay: Antitumor activity against human SKOV3 cells; type: functional; how it was run: as §2
M14 = assay: Antitumor activity against human M14 cells; type: functional; how it was run: as §2
KM12 = assay: Antitumor activity against human KM12 cells; type: functional; how it was run: as §2
TK-10 = assay: Antitumor activity against human TK10 cells; type: functional; how it was run: as §1
HCT-15 = assay: Antitumor activity against human HCT15 cells; type: functional; how it was run: as §2
LOX IMVI = assay: Antitumor activity against human LOXIMVI cells; type: functional; how it was run: as §2
OVCAR-8 = assay: Antitumor activity against human OVCAR8 cells; type: functional; how it was run: as §2
HCT-116 = assay: Antitumor activity against human HCT116 cells; type: functional; how it was run: as §2
SF-268 [3] = assay: Antitumor activity against human SF268 cells; type: functional; how it was run: as §2
MCF7 [4] = assay: Resistance index, Ratio of GI50 for human multidrug-resistant MCF7 cells to GI50 for human MCF7 cells; type: functional; how it was run: as §3
Tubulin (Sus scrofa) = Tubulin (Sus scrofa) (UniProt P02554+P02550); assay: Inhibition of pig brain tubulin polymerization
A498 = assay: Antitumor activity against human A498 cells; type: functional; how it was run: as §2
PC-3 = assay: Antitumor activity against human PC3 cells; type: functional; how it was run: as §2
T47D = assay: Antitumor activity against human T47D cells; type: functional; how it was run: as §1
NCI/ADR-RES = assay: Antitumor activity against human NCI/ADR-RES cells; type: functional; how it was run: as §2
UACC-62 = assay: Antitumor activity against human UACC62 cells; type: functional; how it was run: as §1
NCI-H23 = assay: Antitumor activity against human NCI-H23 cells; type: functional; how it was run: as §2
NCI-H522 = assay: Antitumor activity against human NCI-H522 cells; type: functional; how it was run: as §2
MCF7 [5] = assay: Antitumor activity against human MCF7 cells; type: functional; how it was run: as §2
[6] = Antitumor activity against human […] cells; type: functional; how it was run: as §2
MCF7 [7] = assay: Cell viability against human MCF7 cells at 10 uM; type: functional
OVCAR-4 = assay: Antitumor activity against human OVCAR4 cells; type: functional; how it was run: as §2
EKVX = assay: Antitumor activity against human EKVX cells; type: functional; how it was run: as §2
SF-295 = assay: Antitumor activity against human SF295 cells; type: functional; how it was run: as §2
SW-620 = assay: Antitumor activity against human SW620 cells; type: functional; how it was run: as §1
CCRF-CEM = assay: Growth inhibition of human CEM cells after 72 hrs by MTT assay; type: functional; how it was run: as §3
[8] = read-out: Log LC50 (the source's name) (converted)

Tubulin (Sus scrofa), sequence (P02550 whole entry, looked up): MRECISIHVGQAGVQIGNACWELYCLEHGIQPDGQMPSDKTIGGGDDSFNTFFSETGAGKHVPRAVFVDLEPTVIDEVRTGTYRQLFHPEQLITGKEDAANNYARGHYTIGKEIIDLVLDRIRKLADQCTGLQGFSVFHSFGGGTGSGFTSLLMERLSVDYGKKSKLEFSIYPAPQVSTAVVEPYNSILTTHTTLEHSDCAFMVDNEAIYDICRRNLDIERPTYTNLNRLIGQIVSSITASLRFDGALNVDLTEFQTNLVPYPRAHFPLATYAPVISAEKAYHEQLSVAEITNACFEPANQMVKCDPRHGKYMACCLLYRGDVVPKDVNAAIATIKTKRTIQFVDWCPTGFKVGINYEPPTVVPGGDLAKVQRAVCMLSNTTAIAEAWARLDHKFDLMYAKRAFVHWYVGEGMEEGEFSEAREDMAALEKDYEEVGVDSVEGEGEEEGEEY
Tubulin (Sus scrofa), sequence (P02554 whole entry, looked up): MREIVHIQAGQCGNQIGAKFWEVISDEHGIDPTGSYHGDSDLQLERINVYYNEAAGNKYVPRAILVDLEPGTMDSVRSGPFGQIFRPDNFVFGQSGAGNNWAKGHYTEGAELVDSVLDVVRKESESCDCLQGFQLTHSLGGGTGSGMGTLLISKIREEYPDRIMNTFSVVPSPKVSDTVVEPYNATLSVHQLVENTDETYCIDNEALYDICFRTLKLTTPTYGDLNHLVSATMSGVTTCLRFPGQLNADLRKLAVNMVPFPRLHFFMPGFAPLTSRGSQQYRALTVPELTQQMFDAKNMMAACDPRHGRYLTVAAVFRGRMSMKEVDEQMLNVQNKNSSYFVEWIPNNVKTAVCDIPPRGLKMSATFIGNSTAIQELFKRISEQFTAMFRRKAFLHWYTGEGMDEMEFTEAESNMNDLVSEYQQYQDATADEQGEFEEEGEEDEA

O=c1[nH]c2cc(Cl)c(Cl)cc2n2cc3ccccc3c12
GI50 (SR): 17.4 µM | LC50 (SR): 87.1 µM | TGI (SR; read-out: pTGI (converted)): 38.9 µM | Activity (SF-268 [1]): 13% | GI50 (ACHN): 15.5 µM | LC50 (50% net cell kill) (ACHN): 53.7 µM | TGI (ACHN; read-out: pTGI (converted)): 28.8 µM | GI50 (U-251): 16.2 µM | CC50 (U-251; [8]): 55 µM | TGI (U-251; read-out: pTGI (converted)): 30.2 µM | GI50 (RXF 393): 17.4 µM | CC50 (RXF 393; [8]): 56.2 µM | TGI (RXF 393; read-out: pTGI (converted)): 30.9 µM | GI50 (SK-MEL-2): 25.1 µM | LC50 (SK-MEL-2): > 100 µM | TGI (SK-MEL-2; read-out: pTGI (converted)): 53.7 µM | GI50 (RPMI-8226): 22.4 µM | CC50 (RPMI-8226; [8]): > 100 µM | TGI (RPMI-8226; read-out: pTGI (converted)): 49 µM | GI50 (A549): 19.1 µM | CC50 (A549; [8]): 63.1 µM | TGI (A549; read-out: pTGI (converted)): 34.7 µM | GI50 (CAKI-1): 20.4 µM | LC50 (CAKI-1): 58.9 µM | TGI (CAKI-1; read-out: pTGI (converted)): 34.7 µM | GI50 (786-0): 25.1 µM | CC50 (786-0; [8]): 63.1 µM | TGI (786-0; read-out: pTGI (converted)): 39.8 µM | GI50 (MCF7 [2]): 3.3 µM | GI50 (HT-29): 28.8 µM | LC50 (HT-29): > 100 µM | TGI (HT-29; read-out: pTGI (converted)): > 100 µM | GI50 (Hs-578T): 20 µM | CC50 (Hs-578T; [8]): > 100 µM | TGI (Hs-578T; read-out: pTGI (converted)): 52.5 µM | GI50 (BT-549): 26.3 µM | LC50 (50% net cell kill) (BT-549): > 100 µM | TGI (BT-549; read-out: pTGI (converted)): 57.5 µM | GI50 (SK-OV-3): 18.2 µM | LC50 (50% net cell kill) (SK-OV-3): 61.7 µM | TGI (SK-OV-3; read-out: pTGI (converted)): 33.1 µM | GI50 (M14): 22.9 µM | CC50 (M14; [8]): 69.2 µM | TGI (M14; read-out: pTGI (converted)): 39.8 µM | GI50 (KM12): 17.4 µM | LC50 (50% net cell death) (KM12): 56.2 µM | TGI (KM12; read-out: pTGI (converted)): 30.9 µM | GI50 (TK-10): 16.6 µM | CC50 (TK-10; [8]): 55 µM | TGI (TK-10; read-out: pTGI (converted)): 30.2 µM | GI50 (HCT-15): 16.6 µM | CC50 (HCT-15; [8]): 55 µM | TGI (HCT-15; read-out: pTGI (converted)): 30.2 µM | GI50 (LOX IMVI): 17.4 µM | LC50 (50% net cell kill) (LOX IMVI): 56.2 µM | TGI (LOX IMVI; read-out: pTGI (converted)): 30.9 µM | GI50 (OVCAR-8): 18.6 µM | LC50 (50% net cell death) (OVCAR-8): 57.5 µM | TGI (OVCAR-8; read-out: pTGI (converted)): 32.4 µM | GI50 (HCT-116): 20.9 µM | LC50 (HCT-116): 58.9 µM | TGI (HCT-116; read-out: pTGI (converted)): 35.5 µM | GI50 (SF-268 [3]): 24 µM | CC50 (SF-268 [3]; [8]): 75.9 µM | TGI (SF-268 [3]; read-out: pTGI (converted)): 42.7 µM | RatioGI50 (MCF7 [4]): 2.3 | Activity (Tubulin (Sus scrofa)): > 10 µM | GI50 (A498): 15.8 µM | CC50 (A498; [8]): 56.2 µM | TGI (A498; read-out: pTGI (converted)): 30.2 µM | GI50 (PC-3): 17.4 µM | LC50 (50% net cell death) (PC-3): 56.2 µM | TGI (PC-3; read-out: pTGI (converted)): 30.9 µM | GI50 (T47D): 30.9 µM | LC50 (T47D): > 100 µM | TGI (T47D; read-out: pTGI (converted)): 75.9 µM | GI50 (NCI/ADR-RES): 17.8 µM | LC50 (NCI/ADR-RES): 56.2 µM | TGI (NCI/ADR-RES; read-out: pTGI (converted)): 31.6 µM | GI50 (UACC-62): 16.6 µM | LC50 (UACC-62): 55 µM | TGI (UACC-62; read-out: pTGI (converted)): 30.2 µM | GI50 (NCI-H23): 17.4 µM | LC50 (50% net cell kill) (NCI-H23): 56.2 µM | TGI (NCI-H23; read-out: pTGI (converted)): 30.9 µM | GI50 (NCI-H522): 10.2 µM | CC50 (NCI-H522; [8]): 93.3 µM | TGI (NCI-H522; read-out: pTGI (converted)): 30.9 µM | GI50 (MCF7 [5]): 21.4 µM | LC50 (50% net cell kill) (MCF7 [5]): 72.4 µM | TGI (MCF7 [5]; read-out: pTGI (converted)): 39.8 µM | GI50 [6]: 17.4 µM | LC50 [6]: 61.7 µM | TGI ([6]; read-out: pTGI (converted)): 32.4 µM | Activity (MCF7 [7]): 10% | GI50 (OVCAR-4): 20.4 µM | LC50 (50% net cell kill) (OVCAR-4): > 100 µM | TGI (OVCAR-4; read-out: pTGI (converted)): 50.1 µM | GI50 (EKVX): 21.9 µM | LC50 (50% net cell kill) (EKVX): 87.1 µM | TGI (EKVX; read-out: pTGI (converted)): 43.7 µM | GI50 (SF-295): 16.2 µM | CC50 (SF-295; [8]): 55 µM | TGI (SF-295; read-out: pTGI (converted)): 30.2 µM | GI50 (SW-620): 15.8 µM | CC50 (SW-620; [8]): 53.7 µM | TGI (SW-620; read-out: pTGI (converted)): 29.5 µM | GI50 (CCRF-CEM): 2.2 µM
